pIC50: −log10 of the molar value. “And” between values parts separate entries of the source, which are not always exact repeats. Equal entries are not always repeated. “Also recorded” adds a separate entry of the source. The source made the active and inactive calls. The rule behind the calls is not given here.
Assays:
PI3K p110 beta/p85 alpha = PI3K p110 beta/p85 alpha (Homo sapiens, UniProt P42338); assay: Inhibition of full length human His-tagged p110beta/p85alpha using PIP2 as substrate after 30 mins by TR-FRET assay; assay type: protein-complex assay
Sequence of PI3K p110 beta/p85 alpha (P27986 whole entry, canonical isoform): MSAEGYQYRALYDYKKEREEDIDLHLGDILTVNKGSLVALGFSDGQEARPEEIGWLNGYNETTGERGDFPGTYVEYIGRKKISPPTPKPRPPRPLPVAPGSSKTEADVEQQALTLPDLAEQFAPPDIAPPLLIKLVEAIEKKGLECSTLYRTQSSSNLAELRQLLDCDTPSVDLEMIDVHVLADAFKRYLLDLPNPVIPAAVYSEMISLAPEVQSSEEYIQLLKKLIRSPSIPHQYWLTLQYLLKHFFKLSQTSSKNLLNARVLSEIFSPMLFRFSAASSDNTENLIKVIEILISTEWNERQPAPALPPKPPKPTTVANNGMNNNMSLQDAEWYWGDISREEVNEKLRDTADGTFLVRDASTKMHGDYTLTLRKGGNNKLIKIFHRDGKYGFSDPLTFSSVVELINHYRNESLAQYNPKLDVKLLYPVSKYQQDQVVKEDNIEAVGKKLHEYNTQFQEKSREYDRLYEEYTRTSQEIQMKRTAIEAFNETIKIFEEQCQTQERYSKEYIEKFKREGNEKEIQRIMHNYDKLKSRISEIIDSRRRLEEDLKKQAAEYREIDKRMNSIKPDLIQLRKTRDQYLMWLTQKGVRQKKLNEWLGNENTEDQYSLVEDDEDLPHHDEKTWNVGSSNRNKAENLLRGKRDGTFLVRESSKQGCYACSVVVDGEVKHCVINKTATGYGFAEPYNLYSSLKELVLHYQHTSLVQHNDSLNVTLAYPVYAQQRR
Sequence of PI3K p110 beta/p85 alpha (P42338 whole entry, canonical isoform): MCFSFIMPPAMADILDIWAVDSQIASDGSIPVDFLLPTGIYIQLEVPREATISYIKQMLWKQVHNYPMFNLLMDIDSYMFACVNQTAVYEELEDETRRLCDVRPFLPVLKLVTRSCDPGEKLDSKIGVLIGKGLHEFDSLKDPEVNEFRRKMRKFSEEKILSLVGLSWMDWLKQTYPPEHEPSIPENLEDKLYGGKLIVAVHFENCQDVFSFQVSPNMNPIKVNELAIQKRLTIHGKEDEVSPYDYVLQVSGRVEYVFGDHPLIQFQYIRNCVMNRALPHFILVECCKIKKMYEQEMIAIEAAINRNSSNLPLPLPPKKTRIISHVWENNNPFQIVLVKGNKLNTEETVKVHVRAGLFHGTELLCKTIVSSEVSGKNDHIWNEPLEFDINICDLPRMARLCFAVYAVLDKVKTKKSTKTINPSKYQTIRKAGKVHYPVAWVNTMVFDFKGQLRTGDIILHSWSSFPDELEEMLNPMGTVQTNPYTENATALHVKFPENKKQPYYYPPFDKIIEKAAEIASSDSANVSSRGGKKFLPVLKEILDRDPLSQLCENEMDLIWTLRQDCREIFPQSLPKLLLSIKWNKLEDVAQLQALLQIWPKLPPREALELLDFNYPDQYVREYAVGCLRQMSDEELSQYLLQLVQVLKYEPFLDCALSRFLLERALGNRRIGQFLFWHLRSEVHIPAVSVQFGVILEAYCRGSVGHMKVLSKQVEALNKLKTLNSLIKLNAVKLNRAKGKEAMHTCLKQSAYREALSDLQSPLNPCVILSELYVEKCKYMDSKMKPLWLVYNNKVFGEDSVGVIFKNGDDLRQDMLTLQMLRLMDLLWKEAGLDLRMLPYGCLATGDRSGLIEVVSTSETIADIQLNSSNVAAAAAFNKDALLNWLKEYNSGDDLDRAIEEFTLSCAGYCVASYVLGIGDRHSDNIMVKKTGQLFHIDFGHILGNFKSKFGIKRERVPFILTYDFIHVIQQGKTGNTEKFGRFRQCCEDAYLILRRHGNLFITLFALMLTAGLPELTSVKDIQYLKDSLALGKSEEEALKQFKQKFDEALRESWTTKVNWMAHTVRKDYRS
In short: (§1)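 In vitro kinase assay run against each Class I PI3K isoform, with ATP at 2×Km steady-state concentration; IC50 values are the average of at least 2 determinations.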

[1] = biological target: PI3-kinase p110-delta/p85-alpha (Homo sapiens, UniProt O00329); assay: Inhibition of full length human p110delta/p85alpha using PIP2 as substrate after 30 mins by TR-FRET assay; assay type: protein-complex assay; in short: as §1
Sequence of PI3-kinase p110-delta/p85-alpha (P27986 whole entry): as the sequence (P27986 whole entry, canonical isoform) above
Sequence of PI3-kinase p110-delta/p85-alpha (O00329 whole entry): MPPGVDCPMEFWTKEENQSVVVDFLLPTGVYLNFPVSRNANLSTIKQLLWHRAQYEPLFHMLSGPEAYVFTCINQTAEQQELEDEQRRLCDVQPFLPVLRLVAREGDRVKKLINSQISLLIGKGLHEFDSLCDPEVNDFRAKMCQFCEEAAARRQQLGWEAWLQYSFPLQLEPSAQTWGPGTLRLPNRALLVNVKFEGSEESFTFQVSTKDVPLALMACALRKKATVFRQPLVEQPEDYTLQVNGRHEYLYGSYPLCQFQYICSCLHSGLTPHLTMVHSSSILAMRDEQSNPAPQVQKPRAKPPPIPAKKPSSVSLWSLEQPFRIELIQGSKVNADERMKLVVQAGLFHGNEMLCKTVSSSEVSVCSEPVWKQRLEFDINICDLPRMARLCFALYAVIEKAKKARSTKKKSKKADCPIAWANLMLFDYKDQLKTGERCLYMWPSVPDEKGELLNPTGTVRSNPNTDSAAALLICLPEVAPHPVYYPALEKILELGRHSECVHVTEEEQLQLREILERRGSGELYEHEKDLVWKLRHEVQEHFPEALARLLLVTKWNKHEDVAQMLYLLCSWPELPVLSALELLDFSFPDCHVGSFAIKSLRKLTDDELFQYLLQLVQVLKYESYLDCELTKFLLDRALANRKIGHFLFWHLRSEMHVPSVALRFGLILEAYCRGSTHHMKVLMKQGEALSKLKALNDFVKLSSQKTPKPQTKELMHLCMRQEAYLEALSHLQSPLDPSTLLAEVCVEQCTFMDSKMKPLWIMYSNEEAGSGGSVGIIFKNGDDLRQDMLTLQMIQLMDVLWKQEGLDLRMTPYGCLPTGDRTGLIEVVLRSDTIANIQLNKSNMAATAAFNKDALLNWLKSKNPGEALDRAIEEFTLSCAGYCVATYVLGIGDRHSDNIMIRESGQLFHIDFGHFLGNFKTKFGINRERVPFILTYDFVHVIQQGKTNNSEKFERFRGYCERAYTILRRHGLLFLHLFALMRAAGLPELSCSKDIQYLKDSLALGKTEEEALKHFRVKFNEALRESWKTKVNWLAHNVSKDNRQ

[2] = biological target: PI3-kinase p110-alpha/p85-alpha (Homo sapiens, UniProt P42336); assay: Inhibition of full length human p110alpha/p85alpha using PIP2 as substrate after 30 mins by TR-FRET assay; assay type: protein-complex assay; in short: as §1
Sequence of PI3-kinase p110-alpha/p85-alpha (P27986 whole entry, canonical isoform): as the sequence (P27986 whole entry, canonical isoform) above
Sequence of PI3-kinase p110-alpha/p85-alpha (P42336 whole entry, canonical isoform): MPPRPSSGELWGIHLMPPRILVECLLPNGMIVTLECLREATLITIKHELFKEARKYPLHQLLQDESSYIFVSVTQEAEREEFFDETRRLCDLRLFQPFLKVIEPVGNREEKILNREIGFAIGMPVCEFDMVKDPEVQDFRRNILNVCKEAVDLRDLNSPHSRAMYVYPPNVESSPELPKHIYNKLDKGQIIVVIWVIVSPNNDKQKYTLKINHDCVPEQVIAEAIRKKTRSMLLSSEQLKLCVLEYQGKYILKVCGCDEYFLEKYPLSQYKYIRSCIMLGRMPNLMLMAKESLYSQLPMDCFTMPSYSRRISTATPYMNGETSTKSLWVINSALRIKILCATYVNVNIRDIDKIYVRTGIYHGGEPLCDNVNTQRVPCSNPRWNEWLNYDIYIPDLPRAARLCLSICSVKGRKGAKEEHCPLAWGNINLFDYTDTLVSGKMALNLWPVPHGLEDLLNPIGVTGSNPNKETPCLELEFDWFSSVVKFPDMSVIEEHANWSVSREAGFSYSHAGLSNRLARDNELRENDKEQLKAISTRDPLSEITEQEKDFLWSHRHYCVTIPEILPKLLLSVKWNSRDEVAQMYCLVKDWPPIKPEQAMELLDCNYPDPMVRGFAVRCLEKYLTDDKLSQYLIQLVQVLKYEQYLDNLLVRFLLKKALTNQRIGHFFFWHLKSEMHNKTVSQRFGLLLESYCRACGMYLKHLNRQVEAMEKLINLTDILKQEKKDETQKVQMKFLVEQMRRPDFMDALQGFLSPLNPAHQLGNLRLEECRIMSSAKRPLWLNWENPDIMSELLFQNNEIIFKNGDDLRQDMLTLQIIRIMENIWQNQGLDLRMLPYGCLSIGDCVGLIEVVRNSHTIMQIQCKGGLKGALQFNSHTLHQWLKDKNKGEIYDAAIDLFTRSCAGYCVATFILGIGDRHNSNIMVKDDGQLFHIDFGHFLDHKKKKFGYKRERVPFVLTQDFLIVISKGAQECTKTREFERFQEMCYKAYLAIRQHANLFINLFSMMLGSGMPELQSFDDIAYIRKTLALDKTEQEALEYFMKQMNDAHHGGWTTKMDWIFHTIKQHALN

[3] = biological target: Phosphatidylinositol 4,5-bisphosphate 3-kinase catalytic subunit gamma isoform (Homo sapiens, UniProt P48736); assay: Inhibition of full length human PI3Kgamma using PIP2 as substrate after 30 mins by TR-FRET assay; in short: as §1
Sequence of Phosphatidylinositol 4,5-bisphosphate 3-kinase catalytic subunit gamma isoform (P48736 whole entry, canonical isoform): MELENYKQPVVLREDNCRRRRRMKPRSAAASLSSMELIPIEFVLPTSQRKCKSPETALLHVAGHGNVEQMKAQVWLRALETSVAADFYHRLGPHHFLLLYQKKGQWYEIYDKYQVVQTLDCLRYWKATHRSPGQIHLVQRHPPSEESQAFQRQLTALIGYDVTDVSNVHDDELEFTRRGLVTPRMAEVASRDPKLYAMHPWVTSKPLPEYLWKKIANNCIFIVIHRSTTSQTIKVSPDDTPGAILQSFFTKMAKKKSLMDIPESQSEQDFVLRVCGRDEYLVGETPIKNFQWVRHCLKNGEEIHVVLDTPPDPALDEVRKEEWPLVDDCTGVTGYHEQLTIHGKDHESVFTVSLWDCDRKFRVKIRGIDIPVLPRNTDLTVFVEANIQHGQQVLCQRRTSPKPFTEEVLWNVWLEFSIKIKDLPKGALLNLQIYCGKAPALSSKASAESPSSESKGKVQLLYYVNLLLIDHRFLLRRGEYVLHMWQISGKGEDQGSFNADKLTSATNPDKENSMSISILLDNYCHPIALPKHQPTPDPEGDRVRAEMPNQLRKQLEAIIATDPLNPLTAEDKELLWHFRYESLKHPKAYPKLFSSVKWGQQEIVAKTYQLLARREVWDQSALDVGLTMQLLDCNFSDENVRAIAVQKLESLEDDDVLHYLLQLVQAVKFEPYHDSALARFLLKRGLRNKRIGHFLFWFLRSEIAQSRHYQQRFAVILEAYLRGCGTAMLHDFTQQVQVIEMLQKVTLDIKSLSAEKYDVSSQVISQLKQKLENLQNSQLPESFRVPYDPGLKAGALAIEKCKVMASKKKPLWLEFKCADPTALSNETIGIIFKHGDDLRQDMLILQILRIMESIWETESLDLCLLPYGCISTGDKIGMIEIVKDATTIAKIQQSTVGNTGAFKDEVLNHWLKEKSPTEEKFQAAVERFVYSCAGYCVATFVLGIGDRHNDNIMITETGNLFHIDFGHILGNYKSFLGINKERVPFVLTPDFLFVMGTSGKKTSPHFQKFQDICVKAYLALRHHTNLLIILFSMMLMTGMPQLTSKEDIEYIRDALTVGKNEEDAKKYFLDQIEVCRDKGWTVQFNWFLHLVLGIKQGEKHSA

[4] = Volume of distribution at steady state in Sprague-Dawley rat at 1 mg/kg, iv by ESI-LC/MS/MS analysis; assay type: ADME, organism-based; conditions: in vivo, read-out: Vdss
[5] = MRT in cynomolgus monkey at 1 mg/kg, iv by ESI-LC/MS/MS analysis; assay type: ADME, organism-based, Macaca fascicularis; conditions: in vivo
[6] = Efflux ratio of apparent permeability in human Caco2 cells at 10 uM after 1 to 2 hrs by LC/MS/MS analysis; assay type: ADME, cell-based; conditions: Caco-2
[7] = Fraction unbound in Sprague-Dawley rat plasma; assay type: ADME, cell-free
[8] = Intrinsic clearance in human liver microsomes at 1 uM measured in presence of NADPH/UDPGA by UHPLC-HRMS based assay; assay type: ADME, Microsome
[9] = Fraction unbound in rhesus monkey plasma; assay type: ADME, cell-free, Macaca mulatta
[10] = Clearance in Sprague-Dawley rat at 1 mg/kg, iv by ESI-LC/MS/MS analysis; assay type: ADME, organism-based; conditions: in vivo
Aldehyde oxidase [11] = biological target: T1, Aldehyde oxidase (Homo sapiens, UniProt Q06278); assay: Drug metabolism in human hepatocytes assessed as AO-mediated triazole oxidation at 0.5 uM measured up to 250 mins by UHPLC-HRMS based assay; assay type: ADME, cell-based
T1 sequence (Q06278 whole entry): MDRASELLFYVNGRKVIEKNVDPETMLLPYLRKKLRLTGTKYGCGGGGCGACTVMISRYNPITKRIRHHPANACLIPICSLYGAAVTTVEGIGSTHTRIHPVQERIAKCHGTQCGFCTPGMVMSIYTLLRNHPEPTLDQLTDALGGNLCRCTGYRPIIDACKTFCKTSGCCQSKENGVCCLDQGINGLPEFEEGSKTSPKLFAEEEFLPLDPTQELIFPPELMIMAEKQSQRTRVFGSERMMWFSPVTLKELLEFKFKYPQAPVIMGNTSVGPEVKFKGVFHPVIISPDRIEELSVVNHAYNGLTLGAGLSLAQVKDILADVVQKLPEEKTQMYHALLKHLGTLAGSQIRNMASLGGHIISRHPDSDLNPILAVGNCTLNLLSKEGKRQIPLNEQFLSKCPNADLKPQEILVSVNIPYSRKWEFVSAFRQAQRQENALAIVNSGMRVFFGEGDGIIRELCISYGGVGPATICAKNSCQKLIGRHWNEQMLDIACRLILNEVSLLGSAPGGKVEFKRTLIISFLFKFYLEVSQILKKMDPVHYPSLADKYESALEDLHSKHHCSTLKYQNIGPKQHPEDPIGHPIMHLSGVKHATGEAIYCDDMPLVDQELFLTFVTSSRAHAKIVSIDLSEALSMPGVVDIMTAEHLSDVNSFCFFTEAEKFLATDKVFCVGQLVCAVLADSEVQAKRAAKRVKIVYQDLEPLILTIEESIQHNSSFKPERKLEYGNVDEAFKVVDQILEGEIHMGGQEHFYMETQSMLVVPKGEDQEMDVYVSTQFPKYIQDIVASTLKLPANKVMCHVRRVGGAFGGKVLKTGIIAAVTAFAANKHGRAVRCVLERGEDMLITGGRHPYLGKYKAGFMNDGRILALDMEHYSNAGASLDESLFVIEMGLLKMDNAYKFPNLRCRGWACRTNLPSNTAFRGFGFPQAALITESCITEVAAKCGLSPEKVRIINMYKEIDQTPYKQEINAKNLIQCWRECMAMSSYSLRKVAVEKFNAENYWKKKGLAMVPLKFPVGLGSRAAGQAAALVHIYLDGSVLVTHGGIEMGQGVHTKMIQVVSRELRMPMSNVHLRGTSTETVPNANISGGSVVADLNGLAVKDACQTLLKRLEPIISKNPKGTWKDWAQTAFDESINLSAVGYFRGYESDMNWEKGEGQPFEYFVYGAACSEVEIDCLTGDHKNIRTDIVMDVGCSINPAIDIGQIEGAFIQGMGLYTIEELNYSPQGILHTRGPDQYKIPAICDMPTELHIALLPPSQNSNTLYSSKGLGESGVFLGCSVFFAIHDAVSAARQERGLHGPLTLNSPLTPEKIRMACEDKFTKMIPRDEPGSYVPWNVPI

[12] = Terminal half life in rhesus monkey at 1 mg/kg, iv by ESI-LC/MS/MS analysis; assay type: ADME, organism-based, Macaca mulatta; conditions: in vivo, read-out: beta t1/2 (converted)
[13] = Oral bioavailability in cynomolgus monkey at 5 mg/kg by ESI-LC/MS/MS analysis; assay type: ADME, organism-based, Macaca fascicularis; conditions: in vivo
[14] = MRT in Beagle dog at 1 mg/kg, iv by ESI-LC/MS/MS analysis; assay type: ADME, organism-based, Canis lupus familiaris; conditions: in vivo
[15] = Volume of distribution at steady state in cynomolgus monkey at 1 mg/kg, iv by ESI-LC/MS/MS analysis; assay type: ADME, organism-based, Macaca fascicularis; conditions: in vivo, read-out: Vdss
[16] = Volume of distribution at steady state in rhesus monkey at 1 mg/kg, iv by ESI-LC/MS/MS analysis; assay type: ADME, organism-based, Macaca mulatta; conditions: in vivo, read-out: Vdss
[17] = Volume of distribution at steady state in Beagle dog at 1 mg/kg, iv by ESI-LC/MS/MS analysis; assay type: ADME, organism-based, Canis lupus familiaris; conditions: in vivo, read-out: Vdss
[18] = Terminal half life in cynomolgus monkey at 1 mg/kg, iv by ESI-LC/MS/MS analysis; assay type: ADME, organism-based, Macaca fascicularis; conditions: in vivo, read-out: beta t1/2 (converted)
Aldehyde oxidase [19] = biological target: T1, Aldehyde oxidase; assay: Drug metabolism in human liver cytosol assessed as AO-mediated 4-(6-(2-amino-3-fluoropyridin-4-yl)-2-methyl-4-(4H-1,2,4-triazol-3-yl)-1H-benzo[d]imidazol-1-yl)-5,8-difluoroquinolin-2(1H)-one metabolite formation at 0.5 uM measured after 2 hrs by UHPLC-HRMS based assay; assay type: ADME, subcellular
[20] = Terminal half life in Sprague-Dawley rat at 1 mg/kg, iv by ESI-LC/MS/MS analysis; assay type: ADME, organism-based; conditions: in vivo, read-out: beta t1/2 (converted)
[21] = Conformation stability assessed as rate constant for (P)-4-(1-(5,8-difluoroquinolin-4-yl)-2-methyl-4-(4H-1,2,4-triazol-3-yl)-1H-benzo[d]imidazol-6-yl)-3-fluoropyridin-2-amine formation at 10 mg at 120 degC by chiral SFC analysis; assay type: physicochemical
[22] = biological target: Voltage-gated inwardly rectifying potassium channel KCNH2 (Homo sapiens, UniProt Q12809); assay: Inhibition of human ERG at 25 uM
[23] = Clearance in Beagle dog at 1 mg/kg, iv by ESI-LC/MS/MS analysis; assay type: ADME, organism-based, Canis lupus familiaris; conditions: in vivo
[24] = biological target: Phosphatidylinositol 4,5-bisphosphate 3-kinase catalytic subunit beta isoform (Homo sapiens) (UniProt P42338); assay: Inhibition of partial length human PI3Kbeta expressed in mammalian system at 10 uM by active site-directed competition binding based KINOMEscan assay
In short: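 Active-site-directed competition binding assay across more than 400 human kinases, with compound tested at 10 µM.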

[25] = Clearance in cynomolgus monkey at 1 mg/kg, iv by ESI-LC/MS/MS analysis; assay type: ADME, organism-based, Macaca fascicularis; conditions: in vivo
Cytochrome P450 = assay: Inhibition of human CYP450 at 25 uM; assay type: ADME, protein assay
[26] = Oral bioavailability in Sprague-Dawley rat at 5 mg/kg by ESI-LC/MS/MS analysis; assay type: ADME, organism-based; conditions: in vivo
[27] = MRT in rhesus monkey at 1 mg/kg, iv by ESI-LC/MS/MS analysis; assay type: ADME, organism-based, Macaca mulatta; conditions: in vivo
[28] = Clearance in rhesus monkey at 1 mg/kg, iv by ESI-LC/MS/MS analysis; assay type: ADME, organism-based, Macaca mulatta; conditions: in vivo
[29] = MRT in Sprague-Dawley rat at 1 mg/kg, iv by ESI-LC/MS/MS analysis; assay type: ADME, organism-based; conditions: in vivo
[30] = Permeability across apical to basolateral side in human Caco2 cells at 10 uM after 1 to 2 hrs by LC/MS/MS analysis; assay type: ADME, cell-based; conditions: Caco-2, read-out: permeability
[31] = Fraction unbound in Beagle dog plasma; assay type: ADME, cell-free, Canis lupus familiaris
[32] = Fraction unbound in cynomolgus monkey plasma; assay type: ADME, cell-free, Macaca fascicularis
Aldehyde oxidase [33] = biological target: T1, Aldehyde oxidase; assay: Drug metabolism in human hepatocytes assessed as AO-mediated 4-(6-(2-amino-3-fluoropyridin-4-yl)-2-methyl-4-(4H-1,2,4-triazol-3-yl)-1H-benzo[d]imidazol-1-yl)-5,8-difluoroquinolin-2(1H)-one metabolite formation at 0.5 uM measured up to 250 mins by UHPLC-HRMS based assay; assay type: ADME, cell-based
[34] = Terminal half life in Beagle dog at 1 mg/kg, iv by ESI-LC/MS/MS analysis; assay type: ADME, organism-based, Canis lupus familiaris; conditions: in vivo, read-out: beta t1/2 (converted)

Compound: Nc1nccc(-c2cc(-c3nnc[nH]3)c3ncn(-c4ccnc5c(F)ccc(F)c45)c3c2)c1F
- pIC50 (PI3K p110 beta/p85 alpha): 7.96
- pIC50 [1]: 7.17
- pIC50 [2]: 6.63
- pIC50 [3]: 6.36

Compound: Cc1nc2c(-c3nnc[nH]3)cc(-c3ccnc(N)c3F)cc2n1-c1ccnc2c(F)ccc(F)c12
- Vd [4]: 2.68 L/kg
- MRT [5]: 4.3 h
- efflux ratio at 10 µM [6]: < 1.5
- fraction unbound [7]: 0.19
- CLint scaled at 1 µM ([8]; liver microsomes, read-out: CLH (converted)): 2.5 mL/min/kg
- CLH ([8]; microsomes, 1 µM): < 2 mL/min/kg
- fraction unbound [9]: 0.072
- clearance [10]: 11.3 mL/min/kg
- Drug metabolism (Aldehyde oxidase [11]): Metabolite_Detected
- Stability (Aldehyde oxidase [11]): Stable
- half-life [12]: 6.04 h
- bioavailability [13]: 64.2%
- MRT [14]: 4.04 h
- Vd [15]: 0.45 L/kg
- Vd [16]: 0.63 L/kg
- Vd [17]: 0.89 L/kg
- half-life [18]: 5.17 h
- Drug metabolism (Aldehyde oxidase [19]): Metabolite_Notdetected; also recorded: Metabolite_Detected
- half-life [20]: 9.55 h
- K [21]: 2.64 ×10⁻⁷ /s
- inhibition (INH) [22]: Not Active
- clearance [23]: 3.67 mL/min/kg
- inhibition [24]: Active
- clearance [25]: 1.83 mL/min/kg
- pIC50 [3]: < 5.00 and 5.37 and 5.38
- inhibition (INH) (Cytochrome P450): Not Active
- bioavailability [26]: 60.4%
- MRT [27]: 6.2 h
- clearance [28]: 1.67 mL/min/kg
- MRT [29]: 3.87 h
- Papp A→B at 10 µM [30]: 17 ×10⁻⁶ cm/s
- fraction unbound [31]: 0.078
- fraction unbound [32]: 0.062
- Drug metabolism (Aldehyde oxidase [33]): Metabolite_Detected
- half-life [34]: 3.61 h
